From PubChem
A selection: hits, their analogues and other compounds. The true share with any hit is near 1.6%.
TRAIL sens C8 = caspase-8 TRAIL sensitization. NB7+C8 cells + TRAIL, ATPlite viability luminescence. inhibition (viability loss, TRAIL sensitization), % at 10 µM. 360,000 tested, 1% active. AID 624354;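 active means compounds causing at least 50% loss of cell viability in the single-dose screen, relative to plate controls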
PPC-1+TRAIL kill = kills PPC-1 cancer cells in the presence of TRAIL. PPC-1 cells + TRAIL, ATPLite viability luminescence. cell killing (% activity), % at 4 µM or 5 µM. 220,000 tested, 0.41% active;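 active means cell killing above 50% in the first pass at 4 µM, then a duplicate retest at 5 µM averaging 50% or more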
FLuc inhib CS = Photinus pyralis luciferase inhibition counter-screen; AID 1006; P08659; 200,000 tested, 1.5% active; ATPLite firefly luciferase biochemical luminescence, 10 min; inhibition, % at 10 µM;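 active means inhibition above about 50% when tested at 10 µM, limit read from the data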
Target sequence (P08659 whole entry, looked up): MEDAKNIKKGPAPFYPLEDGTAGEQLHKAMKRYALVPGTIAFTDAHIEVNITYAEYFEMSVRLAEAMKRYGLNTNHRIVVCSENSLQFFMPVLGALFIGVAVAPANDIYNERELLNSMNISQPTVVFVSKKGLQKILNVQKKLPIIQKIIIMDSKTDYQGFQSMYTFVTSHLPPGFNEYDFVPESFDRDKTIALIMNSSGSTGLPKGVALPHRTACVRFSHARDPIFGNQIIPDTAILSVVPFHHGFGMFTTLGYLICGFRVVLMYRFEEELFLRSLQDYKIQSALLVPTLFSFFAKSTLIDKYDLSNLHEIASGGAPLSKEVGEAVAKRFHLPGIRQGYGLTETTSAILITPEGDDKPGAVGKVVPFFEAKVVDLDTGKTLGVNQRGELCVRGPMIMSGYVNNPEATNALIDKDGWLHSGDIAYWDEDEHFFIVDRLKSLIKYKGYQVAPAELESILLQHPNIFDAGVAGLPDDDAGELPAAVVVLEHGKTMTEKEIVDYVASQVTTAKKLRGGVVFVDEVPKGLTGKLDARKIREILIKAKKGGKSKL
FLuc stim CS = affects firefly luciferase, flagging false hits in luciferase stimulation screens; P08659; ATPlite luciferase biochemical, luminescence, 10 min; 0 = ATP-free wells, 1 = DMSO control; activation factor at 10 µM; 200,000 tested, under 10 active;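 active means luciferase activation factor, scaled between plate controls, of at least 2 with compound at 10 µM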
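Assay system: Luciferase/luciferin detection reagent, cell-free biochemical luciferase assay / Read-out: luciferase activation / Benchmarks: No-ATP low control, compound-free enzyme-plus-ATP high control / Medium: PBS buffer for ATP / Detection: luminescence measurement of luciferase light output / Schedule: 10 min at ambient temperature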
Numbers stand for hits; . = inactive; / = no result given.

SMILES	TRAIL sens C8	PPC-1+TRAIL kill	FLuc inhib CS	FLuc stim CS
Cc1ccc(C(=O)O/N=C(\N)c2ccccn2)cc1	95	/	/	/
O=C([C@H]1O[C@@H](n2ccc(=O)[nH]c2=O)[C@H](O)[C@@H]1O)N1CCSC1	.	/	/	/
O=C(N/N=C/c1ccc(F)cc1)c1ccc(Br)cc1	.	.	.	.
CC(=O)Nc1ccc(NC(=O)CSc2nnc(NC(=O)c3cccc(F)c3)s2)cc1	52.9	/	/	/
Cn1c(NC(=O)COc2ccccc2)cc(=O)n(C)c1=O	.	.	.	.
Cc1ccc(/C=C/C(=O)NC2=NCCS2)cc1	76.0	.	86.4	.
O=C(Nc1ccc2c(c1)OCCO2)c1coc2ccccc2c1=O	.	.	97.1	.
Cc1ccc2oc(-c3ccccc3)c(C(=O)O)c(=O)c2c1	57	.	.	.
Cc1ccc(/C=C/C(=O)Nc2ccccc2C(N)=O)cc1	84.0	84.3	93.4	.
Cc1ccc(C)c(S(=O)(=O)Nc2ccc(C(N)=O)cc2)c1	.	.	.	.
CN(C)CCNC(=O)c1cc2c(s1)-c1ccc(Cl)cc1SC2	96.9	/	/	/
O=C(/C=C/c1cccs1)Nc1nccs1	.	.	.	.
N/C(=N\OC(=O)c1ccc(Br)o1)c1ccccn1	.	.	78	.
CCn1c(C)nc2cc(C(=O)N/N=C/c3ccccc3C)ccc21	.	.	53.3	.
CCCC(=O)N1CCc2cc(-c3nc(N)sc3C)ccc21	.	.	.	.
CCN(c1ccccc1)S(=O)(=O)c1ccc(NC(=O)c2nc(S(C)(=O)=O)ncc2Cl)cc1	90.7	/	/	/
O=C(NCc1cccnc1)c1ccc(Cl)c(S(=O)(=O)Nc2ccccc2C(=O)NCc2cccnc2)c1	.	.	.	.
COc1ccc(C(=O)Nc2cccc(-c3ccc(N4CCOCC4)nn3)c2)cc1OC	64	/	/	/
CN(C)c1ccc(/C=C(\Cl)c2nc3ccccc3s2)cc1	.	.	64	.
CC(C)c1ccc(C(=O)N2CCCCC2c2cc(C(=O)NCc3cccnc3)no2)cc1 (centres undefined)	.	/	/	/
Cc1occc1-c1nnc(SCC(=O)Nc2ccccn2)o1	.	.	.	.
O=C(CSc1ccc([N+](=O)[O-])cn1)Nc1cc(C(F)(F)F)ccc1N1CCOCC1	.	/	/	/
O=C(N/N=C/c1ccccn1)c1ccc([N+](=O)[O-])cc1	.	.	66.8	.
O=C(CSc1nnc(-c2ccccc2Cl)o1)Nc1ccc2c(c1)OCCO2	.	.	.	.
O=C(c1cc(-c2ccc(Cl)cc2)on1)N1CCOCC1	.	.	60	.
SMILES	TRAIL sens C8	PPC-1+TRAIL kill	FLuc inhib CS	FLuc stim CS
O=C(N/N=C/c1ccc(Cl)cc1)c1n[nH]c2c1CCCC2	.	.	/	/
CCCS(=O)(=O)NC(=O)C1(C)CCN(C(=O)c2snnc2C)C1 (centres undefined)	.	/	/	/
Cc1ccc(Nc2nc(C3CC3)cs2)cc1	/	.	69.3	.
COc1ccc(S(=O)(=O)Nc2ccc3c(c2)OCO3)cc1	.	.	.	.
Cc1ccc2c(c1)COc1c3ccc(C(=O)N4CCCCC4)cc3nn1-2	.	.	/	/
COc1ccc(-c2ccc(SCC(=O)Nc3cccc(C(C)=O)c3)nn2)cc1OC	.	.	61	.
COc1cc(OC)cc(C(=O)OCC(=O)N(C)c2ccccc2)c1	.	/	/	/
c1ccc2c(c1)Cn1c-2nc2ccccc21	.	.	63.6	.
O=C(Nc1ccccc1)Nc1ccc(C(=O)N2CCCC2)cc1	68.6	.	87.3	.
COc1ccccc1/C=C/C(=O)Nc1ccc2c(c1)OCCO2	75	56	85	.
S=C1Cc2ccccc2N1	59.8	.	/	/
COc1ccc2oc(=Nc3ccccc3)c(-c3nc4ccccc4[nH]3)cc2c1	63	61	61	.
Cc1nc2ccccn2c1C(=O)Nc1ccc2c(c1)OCCO2	.	.	53.8	.
COc1cccc(-c2c(C#N)c(N)nc3c2c(=O)nc2sccn23)c1	/	.	.	.
CCc1cccc(NS(=O)(=O)c2c(C)[nH]c(=O)[nH]c2=O)c1	.	/	/	/
